Test results: ChEMBL document CHEMBL1141608, “Azaterphenyl diamidines as antileishmanial agents” (Bioorg Med Chem Lett, 2008)
pIC50: −log10 of the molar value. Activity calls are given as the source filed them. The calls are words filed in the database; no cut-off is given here.

Experiments:
Leishmania donovani [1] = assay: Antileishmanial activity against Leishmania donovani axenic amastigotes; format: functional, organism-based
Outline: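 Axenic L. donovani amastigotes; IC50 is the mean of at least two independent assays.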

L6 = assay: Cytotoxicity against rat L6 cells; format: cell-based
[2] = Binding affinity to poly(dA-dT)2 assessed as melting temperature
Leishmania amazonensis [3] = assay: Antileishmanial activity against Leishmania amazonensis in mouse J774 cells
J774 = assay: Cytotoxicity against mouse J774 cells; format: cell-based
Leishmania amazonensis [4] = assay: Antileishmanial activity against Leishmania amazonensis in mouse J774 cells at <5 uM
Leishmania donovani [5] = assay: Induction of kinetoplast disintegration in Leishmania donovani axenic amastigotes at […] after 24 hrs; format: functional, organism-based
Leishmania donovani [6] = assay: Induction of mitochondrial dilation in Leishmania donovani axenic amastigotes at […] after 24 hrs; format: functional, organism-based

Row | SMILES | pIC50 (Leishmania donovani [1]) | pIC50 (L6) | other results
1 | N=C(N)c1cnc(-c2ccc(-c3cnc(C(=N)N)cn3)cc2)cn1 |  | 4.33 | 
2 | N=C(N)c1ccc(-c2cnc(-c3ccc(C(=N)N)nc3)nc2)cn1 | 5.74 | 5.28 | ΔTm [2]: 6.8 °C
3 | N=C(N)c1ccc(-c2ccc(-c3cnc(C(=N)N)cn3)cn2)cc1 | 4.80 | 4.03 | 
4 | C[C@@H]1[C@H](O)[C@@H](C)/C=C/C=C/C=C/C=C/C=C/C=C/C=C/[C@H](O[C@@H]2O[C@H](C)[C@@H](O)[C@H](N)[C@@H]2O)C[C@@H]2O[C@](O)(C[C@@H](O)C[C@@H](O)[C@H](O)CC[C@@H](O)C[C@@H](O)CC(=O)O[C@H]1C)C[C@H](O)[C@H]2C(=O)O (stereo in doubt) [AMPHOTERICIN B] |  |  | pIC50 (Leishmania amazonensis [3]): 7.34
5 | N=C(N)c1ccc(-c2ccc(-c3ccc(C(=N)N)cn3)cc2)nc1 | < 4.00 |  | 
6 | N=C(N)c1ccc(-c2ccc(-c3ccc(C(=N)N)cn3)cn2)cc1 | 5.17 | 4.55 | 
7 | N=C(N)c1ccc(-c2ccc(-c3cnc(C(=N)N)nc3)cn2)cc1 | 5.59 | 5.19 | 
8 | N=C(N)c1ncc(-c2ccc(-c3cnc(C(=N)N)nc3)cc2)cn1 | 5.77 | 5.66 | 

Second part, led by results:

Row | pIC50 (Leishmania donovani [1]) | SMILES | pIC50 (L6) | other results
9 | 6.70 | N=C(N)c1ccc(-c2ccc(-c3cnc(C(=N)N)nc3)cc2)cc1 | 5.33 | 
10 | 6.47 | N=C(N)c1ccc(-c2ccc(-c3ccc(C(=N)N)cc3)c(F)c2)cc1 | 5.19 | ΔTm [2]: 15.1 °C
11 | 6.29 | N=C(N)c1ccc(-c2ccc(-c3ccc(C(=N)N)nc3)cn2)cc1 | 4.70 | 
12 | 5.96 | N=C(N)c1ccc(-c2cnc(-c3ccc(C(=N)N)cc3)nc2)cc1 | 4.39 | 
13 | 5.85 | N=C(N)c1ccc(-c2ccc(-c3ccc(C(=N)N)cn3)cc2)cc1 | 4.57 | 
14 | 6.14 | N=C(N)c1ccc(-c2ccc(-c3ccc(C(=N)N)cc3)nn2)cc1 | 4.51 | 
15 | 6.09 | N=C(N)c1ccc(-c2ccc(-c3ccc(C(=N)N)cc3)nc2)cc1 | 4.30 | 
16 | 7.20 | N=C(N)c1ccc(-c2ccc(-c3ccc(C(=N)N)nc3)cc2)cn1 | 5.92 | Activity (J774): Toxic; Activity (Leishmania amazonensis [4]): inactive
17 | 7.08 | N=C(N)c1ccc(-c2ccc(-c3ccc(C(=N)N)nc3)cc2)cc1 | 5.55 | 
18 | 6.57 | N=C(N)c1ccc(-c2ccc(-c3ccc(C(=N)N)cc3)cc2)cc1 | 4.66 | Activity (Leishmania donovani [5]): Active; Activity (J774): Toxic; Activity (Leishmania donovani [6]): Active; Activity (Leishmania amazonensis [4]): inactive
19 | 6.25 | N=C(N)c1ccc(-c2cnc(-c3ccc(C(=N)N)cc3)cn2)cc1 | 4.37 | 
